# HSF-1 act – increases HSF-1 driven luciferase reporter signal; NIH3T3-HGL HSF-1 luciferase reporter, MG132, 8 h; 100% = twice DMSO control signal; activation, % at 9 µM; actives 1.7% (n = 300,000); AID 504408;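 active = mean replicate activation of at least 50% with a set share of replicates each reaching 50%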
# HKDC1 inh – HKDC1 (human) hexokinase inhibition; Q2TB90; recombinant HKDC1, G6PDH/diaphorase resazurin coupled fluorescence; inhibition, % at 20 µM; actives 0.16% (n = 340,000); AID 493160;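 active = inhibition above about 35% when tested at 20 µM, limit read from the data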
# Target sequence (Q2TB90 whole entry, looked up): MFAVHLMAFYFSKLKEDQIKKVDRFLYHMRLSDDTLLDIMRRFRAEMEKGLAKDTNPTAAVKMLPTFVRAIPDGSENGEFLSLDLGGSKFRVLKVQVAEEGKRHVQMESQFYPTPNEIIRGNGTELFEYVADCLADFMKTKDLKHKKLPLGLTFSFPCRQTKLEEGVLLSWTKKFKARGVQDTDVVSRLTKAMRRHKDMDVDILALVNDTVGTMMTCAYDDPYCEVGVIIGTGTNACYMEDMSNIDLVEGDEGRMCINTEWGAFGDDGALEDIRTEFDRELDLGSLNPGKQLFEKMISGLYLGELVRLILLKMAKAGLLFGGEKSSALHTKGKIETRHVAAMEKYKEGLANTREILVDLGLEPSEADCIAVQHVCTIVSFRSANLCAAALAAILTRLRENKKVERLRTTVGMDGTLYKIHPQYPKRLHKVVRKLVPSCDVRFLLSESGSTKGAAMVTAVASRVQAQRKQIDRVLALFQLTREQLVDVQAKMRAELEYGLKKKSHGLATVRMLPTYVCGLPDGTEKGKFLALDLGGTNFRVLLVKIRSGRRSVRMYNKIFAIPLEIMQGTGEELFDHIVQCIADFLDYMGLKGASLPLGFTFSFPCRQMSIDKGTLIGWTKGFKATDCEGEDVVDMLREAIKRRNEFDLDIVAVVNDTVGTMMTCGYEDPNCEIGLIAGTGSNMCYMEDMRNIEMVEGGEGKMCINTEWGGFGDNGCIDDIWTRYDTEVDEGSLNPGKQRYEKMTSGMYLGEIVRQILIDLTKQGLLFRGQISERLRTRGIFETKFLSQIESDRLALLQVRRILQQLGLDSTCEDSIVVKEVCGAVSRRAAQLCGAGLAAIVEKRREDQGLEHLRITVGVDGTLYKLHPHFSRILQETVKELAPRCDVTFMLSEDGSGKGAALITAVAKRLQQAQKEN
#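 Incubation: 90 min at room temperature in dark / Material: recombinant HKDC1 (HK5) hexokinase enzyme, produced in-house / Quantity: enzyme 5 µg/mL final / Compound: one dose of 20 µM, 1% DMSO / Reagent: glucose and ATP substrates / Buffer or medium: Tris pH 8.0 buffer with MgCl2, Tween-20, BSA, BME / Technique: resorufin fluorescence at 613 nm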
# HSF1 inh – HSF1 inhibition | NIH3T3-HGL HSE-luciferase, MG132-induced, luminescence 8 h; hits give low values | activity change, negative = inhibition, % at 7.5 µM (by protocol) | actives 0.77% (n = 300,000) | AID 2098;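 active = more than half of replicate wells show activity change below -50%, luminescence cut by over half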;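 note: luciferase reports HSF-1 transcriptional activity via heat shock element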
# Hsp70 activator – Hsp70 transcriptional activation, primary screen. activation, % at 10 µM. HeLa Hsp70 promoter luciferase reporter, luminescence; scaled: vehicle 0, proteasome-inhibitor control 100%. actives 0.04% (n = 200,000);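 active = activation above the mean across all tested compounds plus 3 SD, cutoff set per campaign, cut at about 5.5% in these data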
# HSP90 refold inh – inhibitors of HSP90 luciferase refolding in rabbit reticulocyte lysate; luciferase refolding luminescence, 3 h; inhibition, % at 5.6 µM; actives 0.91% (n = 290,000); AID 1789;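 active = inhibition above the screen-wide mean plus 3 SD, computed separately per campaign, cut at about 16% in these data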;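 note: inhibitors lower the luminescence because luciferase stays unfolded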
# Tb hexokinase – blocks Trypanosoma brucei hexokinase 1 activity; inhibition, % at 10 µM; actives 0.11% (n = 220,000); recombinant TbHK1, G6PDH-coupled NADH A340; AID 1430;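 active = inhibition of 50% or more in the single-dose primary screen; inactive = inhibition below 50%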
# Hits are given with their value; – = inactive; · = not tested or not shown. Compounds with a hit are over-represented: about 3.1% of the library has one in this group of screens.
SMILES,HSF-1 act,HKDC1 inh,HSF1 inh,Hsp70 activator,HSP90 refold inh,Tb hexokinase
CC12CCC3C(CC=C4CC(O)CCC43C)C1C/C(=C\N1CCCC1)C2=O (stereo not given),63,·,–,·,–,–
C=CCn1c(O)c(C(C)=NC2CCN(Cc3ccccc3)CC2)c(=O)[nH]c1=O,–,–,-87.8,·,–,–
O=C1NC(=S)N(C2CC2)C(=O)/C1=C/c1ccc2c(c1)CCN2CCCCl,–,–,-78.9,–,–,–
COc1cc(/C=C/[N+](=O)[O-])ccc1OC(=O)c1cccnc1,–,–,–,·,–,·
CC(=O)c1c(C)n(CC2CCCO2)c2ccc(O)cc12 (stereo not given),70,–,–,–,–,–
NC(=O)c1cn(C2OC(CO)C(O)C2O)c2ncnc(N)c12 (stereo not given),–,–,-66.2,–,–,–
O=C(O)C(Br)CBr (stereo not given),·,–,·,·,·,·
CN(C)CCSCc1nnc2n1-c1ccc(Cl)cc1C(c1ccccc1Cl)=NC2,–,–,–,·,·,·
CCOc1cc(C2C(C#N)=C(N)Oc3c2c(=O)oc2ccccc32)ccc1OC(=O)c1cccs1 (stereo not given),–,–,–,–,–,–
O=C1C=CC(=O)C=C1,·,48,·,·,·,·
COC(=O)c1c2[n+](cc3cc(OC)c(OC)cc13)CCc1cc(OC)c(OC)cc1-2,–,–,–,·,·,·
O=C1NC(=O)N(Cc2ccccc2)C(=O)/C1=C\C=C\c1ccco1,71.2,–,–,–,–,–
CCn1c(=O)cc(SCC(=O)N2CCC3(CC2)OCCO3)c2ccccc21,68,–,–,–,–,–
Nc1ccccc1C(=O)OCC(=O)c1ccc2c(c1)OCCO2,–,–,-56.6,–,–,–
c1ccc(CN2CCN(Cc3ccc4ccccc4c3)CC2)cc1,–,–,–,·,17,·
CCN(CC)c1ccc(CN2CC=C(c3ccc(F)cc3)CC2)cc1,–,–,–,–,–,–
C=C1C(=O)O[C@@H]2C[C@@H](C)[C@@H]3C=CC(=O)[C@@]3(C)[C@@H](OC(=O)CC(=O)O[C@H]3[C@@H]4C(=C)C(=O)O[C@@H]4C[C@@H](C)[C@@H]4C=CC(=O)[C@]43C)[C@H]12,–,–,-96,·,·,–
C=CCn1c(O)c(C(C)=NCCN2CCCCC2)c(=O)[nH]c1=O,–,–,–,–,–,–
BrCC(Br)(Br)Br,·,–,·,·,·,·
c1ccc(-c2[nH]c[n+](CC3CO3)c2-c2ccccc2)cc1 (stereo not given),·,·,·,–,–,68.7
CCN1C(=O)/C(=C/c2ccc3c(c2)CCN3CCCCl)C(=O)NC1=S,–,–,–,–,–,–
O=C1C(=O)c2cccc3cccc1c23,–,–,–,–,–,–
CC(=O)Nc1ccccc1C(=O)OCC(=O)c1ccc2ccccc2c1,–,–,–,–,–,–
C=CCn1c(O)c(C(CC)=NCC2CCCO2)c(=O)[nH]c1=O (stereo not given),64.9,–,–,·,–,–
CC12CCC3C(CC=C4CC5(CCC43C)OCCO5)C1CCC2=O (stereo not given),–,–,-74,–,–,–
SMILES,HSF-1 act,HKDC1 inh,HSF1 inh,Hsp70 activator,HSP90 refold inh,Tb hexokinase
N#Cc1cn(C2OC(CO)C(O)C2O)c2ncnc(N)c12 (stereo not given),·,–,·,·,·,·
CCc1ccc(-c2nn(Cc3ccccc3)cc2C=O)cc1,102,–,–,–,–,–
CC(C)CNC(=O)c1c(N)n(Cc2ccco2)c2nc3ccccc3nc12,56,–,–,–,–,–
CN(C)c1ccc(/C=C/C=C2/C(=O)NC(=O)N(c3ccccc3)C2=O)cc1,119,–,–,–,–,–
C=C1C(=O)O[C@H]2C[C@@H](C)[C@@H]3C=CC(=O)[C@@]3(C)C[C@H]12,–,–,-64,·,·,–
Cc1ccccc1[N+](=O)[O-],·,–,·,·,·,·
C=C1C(=O)OC2CC(C)C3C=CC(=O)C3(C)C(O)C12 (stereo not given),·,–,·,·,·,·
COc1cc2c(cc1/C=C/[N+](=O)[O-])OCO2,263.4,–,–,–,–,–
Cc1cccc(-n2c(C)nc3ccccc3c2=O)n1,–,–,–,–,–,–
CN1[C@@H]2CCC[C@H]1CC(=O)C2,·,–,·,·,·,·
Cc1ccc(N2C(=O)NC(=O)/C(=C\C=C\c3ccco3)C2=O)cc1C,146.3,–,–,–,–,–
CC(C)[C@]12O[C@H]1[C@@H]1O[C@]13[C@]1(O[C@H]1C[C@H]1C4=C(CC[C@@]13C)C(=O)OC4)[C@@H]2O,–,·,-68,–,–,·
CC(Cc1ccccc1)NC(=O)Cc1ccc([N+](=O)[O-])cc1 (stereo not given),–,–,–,·,–,·
OCC1(CO)COC(c2cccnc2)N1 (stereo not given),66,–,–,–,–,–
COc1cc2cc(C(=O)N3CC(COS(C)(=O)=O)c4ccc(O)cc43)[nH]c2c(OC)c1OC (stereo not given),·,–,·,·,·,·
O=c1[nH]c(O)c(/C=C2/C=CC(c3cc(Cl)ccc3Cl)=N2)c(=O)[nH]1,–,40,–,·,–,–
CCc1ccc(C2=NN(CCC(=O)N3CCC4(CC3)OCCO4)C(=O)CC2)cc1,–,–,–,–,–,–
O=C1C(=O)c2ccccc2-c2ccccc21,–,–,-94,–,–,–
O=C1NC(=O)N(Cc2ccco2)C(=O)/C1=C/C=C/c1ccco1,–,–,–,·,–,–
Cc1ccccc1CCNCc1cc2cccc(C)c2[nH]c1=O,–,–,–,·,–,·
COc1cccc(C2C([N+](=O)[O-])=C(N)Oc3c2c(=O)oc2ccccc32)c1 (stereo not given),59,–,–,–,–,–
CSc1ccc(C(=O)C2CCCN(Cc3cccnc3)C2)cc1 (stereo not given),104,–,–,–,–,–
CCOP(=O)(/C=C(\Cl)c1ccccc1)C(O)c1ccc(F)cc1 (stereo not given),–,–,–,·,–,·
Cc1ccc2nc3c(cc2c1)CC1(C(=O)N(C)C(=O)N(C)C1=O)C1CCCCN31 (stereo not given),81.2,–,–,–,–,–
C[C@H]1CC[C@H]2NCCN[C@H]2C1,–,–,–,·,–,–
SMILES,HSF-1 act,HKDC1 inh,HSF1 inh,Hsp70 activator,HSP90 refold inh,Tb hexokinase
Cn1c(=O)n(CC(=O)N2CCC3(CC2)OCCO3)c(=O)c2ccccc21,–,–,–,–,–,–
C=CCn1c(O)c(/C(C)=N/N2CCCCC2)c(=O)[nH]c1=O,67.0,–,–,·,–,–
COC(=O)C1=C(c2ccc(F)cc2F)C[C@@H]2CC[C@H]1N2C(=O)NCCCOC(C)C,·,–,·,·,·,·
Cc1cc([N+](=O)[O-])c2ccccc2[n+]1[O-],–,–,-78,·,–,–
C[C@]12CC[C@H](OS(=O)(=O)O)CC1=CC[C@@H]1[C@@H]2CC[C@]2(C)C(=O)CC[C@@H]12,–,–,–,·,·,·
Cn1cc(C(=O)OCC(=O)NC2(C#N)CCCC2)c2ccccc21,·,–,·,·,·,·
O=C(C1CCCO1)N1CCC2(CC1)OCCO2 (stereo not given),–,–,-90,–,–,–
COCCCNC(=O)c1c(N)n(Cc2ccco2)c2nc3ccccc3nc12,115,–,–,·,–,–

# High-throughput results deposited in PubChem by several laboratories.
